Assay results from different studies.
Compare with care: the assays were run in different laboratories.
Sample: Caco-2

`O=C(CCCN1CCC2(CC1)C(=O)NCN2c1ccccc1)N(CC1CCCCC1)c1ccccc1` has a Papp A→B of 2.83 ×10⁻⁶ cm/s.
`C=C(CCC=C(C)C)[C@H]1CC[C@]2(C)[C@@H]1[C@H](O)C[C@@H]1[C@@]3(C)C[C@@H](O)[C@H](O[C@@H]4O[C@H](CO)[C@@H](O)[C@H](O)[C@H]4O[C@@H]4O[C@H](CO)[C@@H](O)[C@H](O)[C@H]4O)C(C)(C)[C@@H]3CC[C@]12C` has a Papp of 3.56 ×10⁻⁶ cm/s (1 mg/mL, pH 7.4).
The Papp of `NC[C@H]1O[C@@H](O[C@@H]([C@H](NCCCC(=O)NCc2ccc(N3CCC(Oc4ccc(OC(F)(F)F)cc4)CC3)cc2)C(N)=O)[C@H]2O[C@@H](n3ccc(=O)[nH]c3=O)C(O)C2O)[C@H](O)[C@@H]1O` (stereo partly shown) is reported as < 1 ×10⁻⁶ cm/s.
`COc1cc2c(c(OC)c1OC)-c1ccc(OC)c(=O)cc1[C@@H](NC(C)=O)CC2` has a Papp B→A of 4.9 ×10⁻⁶ cm/s.
For `CC[C@@]1(O)C(=O)OCc2c1cc1n(c2=O)Cc2cc3ccccc3nc2-1`, the Papp B→A was ~3.5 ×10⁻⁶ cm/s (105 min).
The Papp A→B of `COC(=O)N[C@H](C(=O)NN(CCC[C@@]1(Cc2ccccc2)C(=O)N([C@H]2c3ccccc3C[C@H]2O)C[C@H]1O)Cc1ccc(Br)cc1)C(C)(C)C` is reported as > 20 ×10⁻⁶ cm/s (10 µM, 1 h, pH 7.4).
For `N=c1c2c(-c3ccccc3)c(-c3ccccc3)n(Cc3ccccc3)c2ncn1[C@H]1CC[C@H](O)CC1`, the Papp B→A was 2 ×10⁻⁶ cm/s (3 µM, 2 h, pH 7.4).
For `C[C@H]1O[C@@H](O[C@H]2[C@@H](O)C[C@H](O[C@H]3[C@@H](O)C[C@H](O[C@H]4CC[C@@]5(C)[C@H](CC[C@@H]6[C@@H]5C[C@@H](O)[C@]5(C)[C@@H](C7=CC(=O)OC7)CC[C@]65O)C4)O[C@@H]3C)O[C@@H]2C)C[C@H](O)[C@@H]1O`, the Papp B→A was 22.8 ×10⁻⁶ cm/s (10 µM, 1 h, pH 7.4).
`C=CCc1ccc(O)c(-c2cc(CC=C)ccc2O)c1` gave a Papp A→B of 9 ×10⁻⁶ cm/s (0.05 mg/mL, 4 h, pH 7.4).
For `C[C@]12C[C@@H](O)[C@H]3[C@@H](CC[C@]4(O)C[C@@H](O)C[C@@H](O)[C@]34CO)[C@@]1(O)CC[C@@H]2c1cn(Cc2ccccc2)nn1`, the Papp B→A was 0.14 ×10⁻⁶ cm/s (40 min, pH 6.5).
The Papp B→A of `COc1ccc2c(c1)[C@]13CCCC[C@@H]1[C@H](C2)N(C)CC3` is reported as 69.6 ×10⁻⁶ cm/s (10 µM, pH 6.5).
With `CC(C)NCC(O)COc1cccc2ccccc12` (stereo not shown) the Papp A→B was 21.8 ×10⁻⁶ cm/s (1 h, pH 7.4).
The Papp B→A of `C/N=c1\nc(-c2ccccc2)n(-c2ccccc2)s1` is reported as 37.4 ×10⁻⁶ cm/s (20 µM, 95 min).
